This note sets out measurements from ChEMBL document CHEMBL1153941, “Synthesis, molecular modeling, and selective inhibitory activity against human monoamine oxidases of 3-carboxamido-7-substituted coumarins” (J Med Chem, 2009).

For test [1], the target named is T1, Amine oxidase [flavin-containing] A (Homo sapiens, UniProt P21397).
T1 sequence (P21397 whole entry): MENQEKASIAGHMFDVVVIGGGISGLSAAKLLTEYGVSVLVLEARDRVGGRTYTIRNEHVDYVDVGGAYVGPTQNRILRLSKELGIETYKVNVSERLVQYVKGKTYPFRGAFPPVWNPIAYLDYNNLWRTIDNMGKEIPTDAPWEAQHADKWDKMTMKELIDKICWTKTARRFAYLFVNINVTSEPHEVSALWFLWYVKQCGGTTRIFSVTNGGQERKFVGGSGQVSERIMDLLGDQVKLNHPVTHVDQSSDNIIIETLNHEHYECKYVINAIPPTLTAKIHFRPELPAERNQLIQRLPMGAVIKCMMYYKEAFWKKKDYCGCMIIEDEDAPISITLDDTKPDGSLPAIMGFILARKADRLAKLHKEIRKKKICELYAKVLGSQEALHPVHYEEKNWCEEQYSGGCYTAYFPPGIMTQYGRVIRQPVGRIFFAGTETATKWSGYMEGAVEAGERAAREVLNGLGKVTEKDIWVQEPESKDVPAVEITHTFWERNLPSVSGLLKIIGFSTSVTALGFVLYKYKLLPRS
In words: Inhibition of human recombinant MAOA expressed in BTI-TN-5B1-4 cells assessed as effect on H2O2 production from para-tyramine at 100 uM by fluorimetric method. It counts as cell-based. Put shortly:
(§1)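 Enzyme and test drug were preincubated 15 min at 37 °C in 0.05 M sodium phosphate, pH 7.4. Final 1 mM p-tyramine, 200 µM Amplex Red and 1 U/mL HRP were then added. Resorufin fluorescence (ex 545/em 590 nm) was read over 15 min, minus enzyme-free background. Top concentration tested was 100 µM.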

Test [2] addresses T2, Amine oxidase [flavin-containing] B (Homo sapiens, UniProt P27338).
T2 sequence (P27338 whole entry): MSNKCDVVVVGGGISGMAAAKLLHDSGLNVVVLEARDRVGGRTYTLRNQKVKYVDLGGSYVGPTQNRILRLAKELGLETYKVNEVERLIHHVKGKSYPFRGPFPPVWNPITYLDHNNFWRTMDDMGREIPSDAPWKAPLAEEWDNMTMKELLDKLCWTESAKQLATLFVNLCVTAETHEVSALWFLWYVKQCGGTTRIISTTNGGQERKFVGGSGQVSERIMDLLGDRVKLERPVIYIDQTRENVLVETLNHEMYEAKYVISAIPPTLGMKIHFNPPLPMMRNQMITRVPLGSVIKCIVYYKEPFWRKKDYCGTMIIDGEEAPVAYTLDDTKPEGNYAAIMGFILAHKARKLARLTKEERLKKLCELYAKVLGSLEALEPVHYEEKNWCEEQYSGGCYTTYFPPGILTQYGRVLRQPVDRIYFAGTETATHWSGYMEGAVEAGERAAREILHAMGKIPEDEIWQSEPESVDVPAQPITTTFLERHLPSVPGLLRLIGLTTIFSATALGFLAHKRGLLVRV
The test can be described thus: Inhibition of human recombinant MAOB expressed in BTI-TN-5B1-4 cells assessed as effect on H2O2 production from para-tyramine at 1 mM by fluorimetric method. It counts as cell-based. Put shortly:
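Drugs preincubated with enzyme 15 min, 37 °C, 0.05 M sodium phosphate pH 7.4. Amplex Red 200 µM, HRP 1 U/mL, p-tyramine 1 mM (final) added. Resorufin fluorescence (ex 545/em 590 nm) read over 15 min at 37 °C, enzyme-free background subtracted.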

Test [3] deals with T1, Amine oxidase [flavin-containing] A. The test can be described thus: Inhibition of human recombinant MAOA expressed in BTI-TN-5B1-4 cells assessed as effect on H2O2 production from para-tyramine by fluorimetric method. It counts as cell-based.
The target of test [4] is T2, Amine oxidase [flavin-containing] B. In words: Inhibition of human recombinant MAOB expressed in BTI-TN-5B1-4 cells assessed as effect on H2O2 production from para-tyramine at 100 uM by fluorimetric method. It counts as cell-based. Put shortly:
as §1

Another test is filed under the species Homo sapiens. In words: Selectivity index, ratio of IC50 for human recombinant MAOA to IC50 for human recombinant MAOB.

Structures are written as SMILES.

As for `O=C(Nc1ccccc1Cc1ccccc1)c1cc2ccccc2oc1=O`, the IC50 (usually the concentration that inhibits the measured activity by half) in test [1] was “Not Active”.

Regarding `O=C(NCCN1CCOCC1)c1ccc(Cl)cc1` [MOCLOBEMIDE], the half-inhibitory concentration (IC50) entry in test [2] is reported as “Not Active”.

Consider `O=C(Nc1ccccc1)c1cc2ccccc2oc1=O`, for which the concentration for half-maximal inhibition (IC50) in test [3] stood at 13.1 µM.

Take `Cc1cccc(NC(=O)c2cc3ccccc3oc2=O)c1C`: in test [3], the half-maximal inhibitory concentration (IC50) came out at 20.6 µM.

As for `COc1cc(NC(=O)c2cc3ccc(OCc4ccc(F)cc4)cc3oc2=O)cc(OC)c1`, in test [3], the IC50 came to 52.6 µM.

As for `O=C(NCCc1ccccc1)c1cc2ccccc2oc1=O`, the IC50 entry in test [4] and in test [1] was “Not Active” in each case.

For the compound `COc1cc(NC(=O)c2cc3ccccc3oc2=O)cc(OC)c1`, the IC50 in test [3] was 61.5 µM.

With `O=C(Nc1ccc(F)cc1)c1cc2ccccc2oc1=O`, the IC50 in test [3] worked out at 13.1 µM.

On to `Cc1cccc(Cl)c1NC(=O)c1cc2ccc(OCc3ccccc3)cc2oc1=O`, for which the IC50 in test [3] worked out at 49.7 µM.

On to `COc1ccc(NC(=O)c2cc3ccc(OCc4ccc(F)cc4)cc3oc2=O)cc1OC`, for which the IC50 in test [3] came out at 49.2 µM.

As to `O=C(NNc1ccccc1)c1cc2ccc(OCc3ccccc3)cc2oc1=O`, the IC50 in test [3] is 41.4 µM.

With `Cc1cc(C)cc(NC(=O)c2cc3ccccc3oc2=O)c1`, in test [3], the IC50 is 17.6 µM.

Consider `CC(C)CNC(=O)c1cc2ccc(OCc3ccccc3)cc2oc1=O`, for which, in test [3], the IC50 is 58.6 µM.

`N#Cc1c(F)c(F)c(NC(=O)c2cc3ccc(OCc4ccccc4)cc3oc2=O)c(F)c1F`: the IC50 in test [3] worked out at 61.4 µM.

For the compound `Cc1cccc(C)c1NC(=O)c1cc2ccccc2oc1=O`, the IC50 in test [3] is 9.79 µM.

As to `COc1cccc(NC(=O)c2cc3ccccc3oc2=O)c1`, the IC50 entry in test [1] is listed as “Not Active”.

In the case of `O=C(NC1CCCCC1)c1cc2ccc(OCc3ccccc3)cc2oc1=O`, the IC50 result in test [1] is “Not Active”.

With `CN(C(=O)c1cc2ccccc2oc1=O)c1ccccc1`, the IC50 entry in test [1] was “Not Active”.

`Cc1ccc(NC(=O)c2cc3ccccc3oc2=O)cc1`: the IC50 in test [3] was determined as 19.5 µM.

For the compound `CC(C)NC(=O)c1cc2ccccc2oc1=O`, the IC50 result in test [1] was “Not Active”.

With `O=C(O)c1ccc(NC(=O)c2cc3ccccc3oc2=O)cc1`, the IC50 in test [3] worked out at 9.97 µM.

`O=C(Nc1c(F)cccc1F)c1cc2ccccc2oc1=O`: in test [3], the IC50 was 12.8 µM.

Consider `Cc1ccc(NC(=O)c2cc3ccccc3oc2=O)cc1C`, for which the IC50 in test [3] came out at 18.8 µM.

As to `CS(=O)(=O)c1ccc(NC(=O)c2cc3ccccc3oc2=O)cc1`, the IC50 in test [3] turned out to be 9.33 µM.

With `COc1ccc(NC(=O)c2cc3ccc(OCc4ccccc4)cc3oc2=O)cc1OC`, the IC50 entry in test [1] is reported as “Not Active”.

As to `O=C(Nc1cccc(F)c1)c1cc2ccccc2oc1=O`, in test [1], the IC50 result is “Not Active”.

Turning to `Cc1ccc(NC(=O)c2cc3ccccc3oc2=O)c(C)c1`, the IC50 in test [3] turned out to be 12.3 µM.

In the case of `N#Cc1c(F)c(F)c(NC(=O)c2cc3ccccc3oc2=O)c(F)c1F`, the IC50 in test [3] turned out to be 16 µM.

With `O=C(NC1CCCCC1)c1cc2ccccc2oc1=O`, the IC50 result in test [1] is reported as “Not Active”.

For `O=C(Nc1cccc(C(F)(F)F)c1)c1cc2ccccc2oc1=O`, the IC50 entry in test [1] is on record as “Not Active”.

Consider `CCc1ccc(NC(=O)c2cc3ccccc3oc2=O)cc1`, for which the IC50 in test [3] worked out at 15.7 µM.

Turning to `Cc1cccc(Cl)c1NC(=O)c1cc2ccccc2oc1=O`, in test [1], the IC50 entry is listed as “Not Active”.

Take `Cc1ccc(C)c(NC(=O)c2cc3ccccc3oc2=O)c1`: in test [3], the IC50 came to 15.9 µM.

With `O=C(Nc1ccc(O)cc1)c1cc2ccccc2oc1=O`, the IC50 result in test [1] is on record as “Not Active”.

In the case of `CSc1ccc(NC(=O)c2cc3ccccc3oc2=O)cc1`, the IC50 in test [3] came out at 14.8 µM.

`CCOC(=O)c1ccc(NC(=O)c2cc3ccccc3oc2=O)cc1`: the Ratio IC50 in the test listed under Homo sapiens was less than 0.16. Also, the results for the IC50 in test [3] and in test [4] were 16 µM and “Not Active”, respectively.

Take `CC(C)c1ccc(NC(=O)c2cc3ccccc3oc2=O)cc1`: in test [3], the IC50 came to 15.1 µM.

`O=C(c1cc2ccccc2oc1=O)N(c1ccccc1)c1ccccc1`: the IC50 entry in test [4] and in test [1] was “Not Active” throughout.

In the case of `CN(C(=O)c1cc2ccc(OCc3ccccc3)cc2oc1=O)c1ccccc1`, in test [1], the IC50 result was “Not Active”.

For the compound `Cc1cccc(Cl)c1NC(=O)c1cc2ccc(OCc3ccc(F)cc3)cc2oc1=O`, in test [3], the IC50 was found to be 59.6 µM.

`CN(Cc1ccccc1)C(=O)c1cc2ccccc2oc1=O`: the IC50 entry in test [4] and in test [1] was “Not Active” each time.

With `COc1cc(NC(=O)c2cc3ccc(OCc4ccccc4)cc3oc2=O)cc(OC)c1`, in test [3], the IC50 came out at 52.9 µM.

Consider `N#Cc1c(F)c(F)c(NC(=O)c2cc3ccc(OCc4ccc(F)cc4)cc3oc2=O)c(F)c1F`, for which the IC50 in test [3] was 58.5 µM.

Consider `O=C(NCc1ccccc1)c1cc2ccc(OCc3ccccc3)cc2oc1=O`, for which the IC50 entry in test [1] is on record as “Not Active”.

For `C#CCNC(=O)c1cc2ccccc2oc1=O`, the IC50 result in test [4] and in test [1] was “Not Active” each time.

On to `O=C(NCc1ccccc1)c1cc2ccccc2oc1=O`, for which the IC50 result in test [1] is listed as “Not Active”.

As to `NCCNC(=O)c1cc2ccccc2oc1=O`, the IC50 entry in test [1] was “Not Active”.

As to `CC(C)c1ccc(NC(=O)c2cc3ccc(OCc4ccc(F)cc4)cc3oc2=O)cc1`, the IC50 result in test [4] and in test [1] was “Not Active” each time.

As for `CC(C)c1ccc(NC(=O)c2cc3ccc(OCc4ccccc4)cc3oc2=O)cc1`, in test [3], the IC50 was found to be 60.9 µM.

As for `O=C(Nc1c(F)c(F)nc(F)c1F)c1cc2ccccc2oc1=O`, the half-inhibitory concentration (IC50) in test [3] amounted to 11.4 µM.

Consider `O=C(Nc1ccccc1Cc1ccccc1)c1cc2ccc(OCc3ccccc3)cc2oc1=O`, for which the IC50 in test [3] worked out at 51.9 µM.

Regarding `CC(C)CNC(=O)c1cc2ccccc2oc1=O`, the IC50 entry in test [1] is “Not Active”.

On to `O=C(Cl)c1ccc(NC(=O)c2cc3ccccc3oc2=O)cc1`, for which the Ratio IC50 in the test listed under Homo sapiens was less than 0.1. The IC50 in test [3] is 9.67 µM; in test [4], “Not Active”.

With `COc1ccc(NC(=O)c2cc3ccc(OCc4ccccc4)c(C)c3oc2=O)cc1OC`, in test [3], the IC50 was 48.9 µM.

For `O=C(Nc1ccccc1Cc1ccccc1)c1cc2ccc(OCc3ccc(F)cc3)cc2oc1=O`, in the test filed under Homo sapiens, the Ratio IC50 is less than 0.56. For the same compound, the IC50 is 55.8 µM in test [3] and “Not Active” in test [4].

With `COc1ccc(NC(=O)c2cc3ccccc3oc2=O)cc1OC`, the IC50 in test [3] turned out to be 9.45 µM.

Turning to `CC(C)NC(=O)c1cc2ccc(OCc3ccccc3)cc2oc1=O`, in the test filed under Homo sapiens, the Ratio IC50 is less than 0.63. The figures for the IC50 in test [3] and in test [4] were 63.5 µM and “Not Active”, respectively.

Consider `COc1ccc(NC(=O)c2cc3ccccc3oc2=O)cc1`, for which the half-maximal inhibitory concentration (IC50) result in test [1] is “Not Active”.

For `O=C(Nc1c(F)c(F)c(F)c(F)c1F)c1cc2ccccc2oc1=O`, the IC50 entry in test [1] is on record as “Not Active”.

Take `Cc1cccc(NC(=O)c2cc3ccccc3oc2=O)c1`: the IC50 in test [3] was 14.5 µM.
